# Assay results gathered from unrelated publications.
# Each line is one published result; the experiments were not run side by side.
# MET M1250T: Hepatocyte growth factor receptor (MET, Homo sapiens, UniProt P08581, M1250T)
# MET Y1235D: Hepatocyte growth factor receptor (MET, Homo sapiens, UniProt P08581, Y1235D)
# MET: Hepatocyte growth factor receptor (MET, Homo sapiens, UniProt P08581)
Structure (SMILES),target,test,setting,remaining binding [%]
CN1CCN(c2ccc(Nc3nccc(-c4ccccc4)n3)cc2C(F)(F)F)CC1,MET M1250T,binding,10 µM,24
CN(C)C(=O)Cn1cc(-c2nc([C@@](C)(c3ccc(-c4cnc(N)nc4)cc3)C3CC3)no2)cn1,MET Y1235D,"cell-free assay, competition with immobilised ligand",1 µM,96
Nc1ncc2c(n1)-c1c([nH]c3ccc(C#CC4CC4)cc13)CCCC2,MET Y1235D,"binding, competition with immobilised ligand",1 µM,92
COc1cnc(Nc2cccc(S(N)(=O)=O)c2)nc1N1CCN(c2ccccc2)C(=O)C1,MET Y1235D,"binding, competition with immobilised ligand",1 µM,100
N#Cc1ccccc1CSc1nnc2c(n1)[nH]c1ccccc12,MET,"binding, competition with immobilised ligand",10 µM,87
CCS(=O)(=O)c1cc2cc(C[C@](O)(CC(C)(C)c3ccc(F)cc3C(N)=O)C(F)(F)F)[nH]c2cn1,MET,"cell-free assay, competition with immobilised ligand",1 µM,98
O=C(c1ccc(Nc2ncc(Cl)c(-c3ccc(Cl)s3)n2)cc1)N1CCC(N2CCCC2)CC1,MET,"binding, competition with immobilised ligand",1 µM,6.9
CNC(=O)[C@@H]1CC[C@@H](n2c(-c3ccc4cnccc4c3)nc3ccc(C(=O)NCc4cccc(C(N)=O)c4)cc32)C1,MET,"binding, competition with immobilised ligand",1 µM,98
CN1CCN(c2ccc(Nc3nccc(-c4cccc([N+](=O)[O-])c4)n3)cc2C(F)(F)F)CC1,MET Y1235D,binding,10 µM,27
O=C(c1ccc(Nc2ncc(Cl)c(-c3cc4ccccc4s3)n2)cc1)N1CCC(N2CCCC2)CC1,MET M1250T,"binding, competition with immobilised ligand",1 µM,31
COc1cnc(Nc2cccc(S(N)(=O)=O)c2)nc1N1CCN(c2ccccc2)CC1,MET M1250T,"binding, competition with immobilised ligand",1 µM,74
FC(F)(F)Oc1cccc(-c2cnc3ccc(-c4ccncc4)nn23)c1,MET,"cell-free assay, competition with immobilised ligand",5 µM,63
C[C@H](c1ccc(F)cc1)N(Cc1cccc(C(=O)O)c1)C(=O)c1cnc2ccccc2c1,MET M1250T,"cell-free assay, competition with immobilised ligand",1 µM,93
COc1ccnn2ncc(-c3ccnc(N(C)C)n3)c12,MET Y1235D,binding,1 µM,94
O=C(NCCCN1CCOCC1)c1ccc(Nc2nccc(-c3cc4ccccc4s3)n2)cc1,MET Y1235D,"binding, competition with immobilised ligand",1 µM,100
CN(C)c1nccc(-c2cnc3ncccn23)n1,MET Y1235D,binding,1 µM,76
O=C(c1ccc(Nc2nccc(-c3cc4ccccc4s3)n2)cc1)N1CCC(N2CCCC2)CC1,MET,"binding, competition with immobilised ligand",1 µM,69
CN(C)c1ncc(F)c(-c2cnn3ncccc23)n1,MET,binding,1 µM,97
O=C(NCCCN1CCOCC1)c1ccc(Nc2ncc(Cl)c(-c3ccc(Cl)s3)n2)cc1,MET,"binding, competition with immobilised ligand",1 µM,37
COc1ncc2cc3ccccc3nc2c1C#N,MET M1250T,"cell-free assay, competition with immobilised ligand",5 µM,100
O=C(Nc1c[nH]nc1C(=O)NC1CCNCC1)c1cc(F)cc(F)c1,MET Y1235D,"binding, competition with immobilised ligand",1 µM,100
O=C(NCCCC1CCCCC1)c1ccc(CNC(=O)c2cnn(-c3ccccc3)c2C(F)(F)F)cc1,MET Y1235D,"cell-free assay, competition with immobilised ligand",0.1 µM,100
c1cncc(-c2cccc(Nc3nccc(NC4CCCCC4)n3)c2)c1,MET,"binding, competition with immobilised ligand",10 µM,43
N[C@@H]1CCN(c2nccc(-c3cnn4ncccc34)n2)C1,MET,binding,1 µM,60
CNC(=O)Nc1ccc2c(c1)CC[C@@]21OC(=O)N(CC(=O)N(Cc2ccc(F)cc2)[C@@H](C)C(F)(F)F)C1=O,MET Y1235D,"cell-free assay, competition with immobilised ligand",1 µM,81
O=C(NCC1CCOCC1)c1n[nH]cc1NC(=O)c1c(F)cccc1F,MET,"binding, competition with immobilised ligand",1 µM,100
CCN1CCN(Cc2ccc(C(=O)Nc3ccc(C)c(Oc4ccc5c(c4)CC(=O)N5)c3)cc2C(F)(F)F)CC1,MET Y1235D,"binding, competition with immobilised ligand",1 µM,100
C[C@H]1CCN(c2nccc(-c3cnn4ncccc34)n2)C1,MET Y1235D,binding,1 µM,100
CN(C)C(=O)Cn1cc(-c2nc(C3(c4ccc(-c5cnc(N)nc5)cc4)CC3)no2)cn1,MET Y1235D,"cell-free assay, competition with immobilised ligand",1 µM,98
C[C@@H]1CN(c2ccc3ncc(-c4ccc5[nH]nc(C6CC6)c5c4)n3n2)C[C@H](C)O1,MET,"binding, competition with immobilised ligand",50 nM,89
CCCCN(CCCC)C(=O)CN1C[C@H](c2cc(OC)c3c(c2)OCO3)[C@@H](C(=O)O)[C@@H]1CC(C)(C)CCC,MET Y1235D,"cell-free assay, competition with immobilised ligand",1 µM,100
CN(C)c1nccc(-c2cnn3ncccc23)n1,MET,binding,1 µM,89
Cc1cnc(Nc2ccc(C(=O)N3CCC(N4CCCC4)CC3)cc2)nc1-c1cc2ccccc2s1,MET M1250T,"binding, competition with immobilised ligand",1 µM,31
c1cnn2ncc(-c3ccnc(N4CCC45COC5)n3)c2c1,MET,binding,1 µM,83
Cc1nc(N2CC[C@@H](O)C2)ncc1-c1cc(C(F)(F)F)cc2[nH]ncc12,MET,"cell-free assay, competition with immobilised ligand",1 µM,100
